{"data": "Published values collected from several papers", "target": "Proto-oncogene tyrosine-protein kinase ROS (ROS1, Homo sapiens, UniProt P08922)", "note": "Protocols differ between the studies behind these lines."}
{"Structure (SMILES)": "CC1=C(C#N)[C@@H](c2ccc3[nH]nc(C)c3c2)C(C#N)=C(c2ccc(Cl)cc2)N1", "assay": "cell-free assay, competition with immobilised ligand", "setting": "1 µM", "remaining binding [%]": 100}
{"Structure (SMILES)": "C[C@H]1CCN(c2nccc(-c3cnn4ncccc34)n2)C1", "assay": "binding", "setting": "1 µM", "remaining binding [%]": 91}
{"Structure (SMILES)": "O=C(Nc1cccnn1)N1CC(C/C=C/c2cncc(Oc3ccc(C(F)(F)F)cn3)n2)C1", "assay": "cell-free assay, competition with immobilised ligand", "setting": "1 µM", "remaining binding [%]": 100}
{"Structure (SMILES)": "O=C(c1ccc(Nc2ncc(Cl)c(-c3cc4ccccc4s3)n2)cc1)N1CCC(N2CCCC2)CC1", "assay": "binding, competition with immobilised ligand", "setting": "1 µM", "remaining binding [%]": 31}
{"Structure (SMILES)": "CC(C)(O)c1cncc(-c2nc3ccc(F)cc3n2C2CC2)c1", "assay": "cell-free assay, competition with immobilised ligand", "setting": "1 µM", "remaining binding [%]": 100}
{"Structure (SMILES)": "CN(C)c1nccc(-c2cnn3ncccc23)n1", "assay": "binding", "setting": "1 µM", "remaining binding [%]": 100}
{"Structure (SMILES)": "N#CC1(c2ccccn2)CCN(Cc2cc(C(=O)N3CCCC3)c(=O)n3ccccc23)CC1", "assay": "cell-free assay, competition with immobilised ligand", "setting": "1 µM", "remaining binding [%]": 97}
{"Structure (SMILES)": "CN(C)c1ncc(F)c(-c2cnn3ncccc23)n1", "assay": "binding", "setting": "1 µM", "remaining binding [%]": 87}
{"Structure (SMILES)": "CNCc1ccccc1-c1csc([C@@H](C)Nc2nc(C)nc3cc(OC)c(OC)cc23)c1", "assay": "cell-free assay, competition with immobilised ligand", "setting": "1 µM", "remaining binding [%]": 84}
{"Structure (SMILES)": "C[C@@H](c1ccc(-n2cnc3c(N)ncnc32)cc1)N1CCc2nn(C)c(Cc3ccccc3)c2C1=O", "assay": "binding, competition with immobilised ligand", "setting": "0.1 µM", "remaining binding [%]": 100}
{"Structure (SMILES)": "O=C(NCCCN1CCOCC1)c1ccc(Nc2ncc(Cl)c(-c3ccc(Cl)s3)n2)cc1", "assay": "binding, competition with immobilised ligand", "setting": "1 µM", "remaining binding [%]": 47}
{"Structure (SMILES)": "CNC(=O)[C@@H]1CC[C@@H](n2c(-c3ccc4cnccc4c3)nc3ccc(C(=O)NCc4cccc(C(N)=O)c4)cc32)C1", "assay": "binding, competition with immobilised ligand", "setting": "1 µM", "remaining binding [%]": 100}
{"Structure (SMILES)": "FC(F)(F)Oc1cccc(-c2cnc3ccc(-c4ccncc4)nn23)c1", "assay": "binding, competition with immobilised ligand", "setting": "5 µM", "remaining binding [%]": 81}
{"Structure (SMILES)": "CN(c1nccc(-c2cnn3ncccc23)n1)C1CC1", "assay": "binding", "setting": "1 µM", "remaining binding [%]": 100}
{"Structure (SMILES)": "Cc1cnc(Nc2ccc(C(=O)N3CCC(N4CCCC4)CC3)cc2)nc1-c1cc2ccccc2s1", "assay": "binding, competition with immobilised ligand", "setting": "1 µM", "remaining binding [%]": 31}
{"Structure (SMILES)": "CN(CCCC(F)(F)F)c1nccc(-c2cnn3ncccc23)n1", "assay": "binding", "setting": "1 µM", "remaining binding [%]": 79}
{"Structure (SMILES)": "c1cncc(-c2cccc(Nc3nccc(NC4CCCCC4)n3)c2)c1", "assay": "binding, competition with immobilised ligand", "setting": "10 µM", "remaining binding [%]": 20}
{"Structure (SMILES)": "COc1ccc2c(O[C@@H]3C[C@H]4C(=O)N[C@]5(C(=O)O)CC5/C=C\\CCCCC[C@H](NC(=O)OC5CCCC5)C(=O)N4C3)cc(-c3csc(NC(=O)C(C)C)n3)nc2c1C (stereo partly shown)", "assay": "cell-free assay, competition with immobilised ligand", "setting": "1 µM", "remaining binding [%]": 100}
{"Structure (SMILES)": "N[C@H]1CCN(c2nccc(-c3cnn4ncccc34)n2)C1", "assay": "binding", "setting": "1 µM", "remaining binding [%]": 85}
{"Structure (SMILES)": "O=C(NCC1CCOCC1)c1n[nH]cc1NC(=O)c1c(F)cccc1F", "assay": "binding, competition with immobilised ligand", "setting": "1 µM", "remaining binding [%]": 100}
{"Structure (SMILES)": "O=S(=O)(NC1CCC(c2cc(F)ccc2F)(S(=O)(=O)c2ccc(Cl)cc2)CC1)C(F)(F)F (stereo not shown)", "assay": "cell-free assay, competition with immobilised ligand", "setting": "1 µM", "remaining binding [%]": 100}
{"Structure (SMILES)": "CC1CCCN1c1nccc(-c2cnn3ncccc23)n1 (stereo not shown)", "assay": "binding", "setting": "1 µM", "remaining binding [%]": 100}
